High-throughput results as filed in PubChem BioAssay.
The list is not random: actives were taken first. Their share in the collection is about 1%.
proCasp3 act = activators of human procaspase-3 | activation, % at 8.5 µM | 330,000 compounds, 0.11% hits | recombinant procaspase-3 D3A, Ac-DEVD-pNA absorbance 405 nm | AID 463141;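 active = activation above the mean of all tested compounds plus 3 SD, cut at about 21% in these data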
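Assay system – Procaspase-3 D3A mutant, all three cleavage aspartates alanine · Controls – DMSO-only low control, 5 µM PC-3 D3A high control · Schedule – 1 h compound preincubation, 2 h substrate hydrolysis at 25 °C · Signal – 405 nm absorbance of p-nitroaniline, reads at 0 and 120 min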
LYPLA1 inh = counter-screen for PME1 inhibitors: inhibitors of human LYPLA1; 320,000 compounds, 0.16% hits; recombinant LYPLA1, FP-Rh probe fluorescence polarization; O75608; inhibition, % at 5.9 µM; AID 2174;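 active = inhibition above the mean of all tested compounds plus 3 SD, set per campaign, cut at about 14% in these data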;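 note: inhibitors block serine hydrolase probe labeling of LYPLA1 so polarization falls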
Fam108B counter = counter-screen for RBBP9 inhibitors: inhibitors of mouse Fam108B. 300,000 compounds, 0.33% hits. inhibition, % at 9.51 µM. AID 1947. recombinant Fam108B, FP-Rh probe fluorescence polarization;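 active = inhibition above the screen mean inhibition plus 3 SD, computed separately per campaign, cut at about 18% in these data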;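 note: inhibitors lower polarization as less probe binds the enzyme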
LYPLA2 counter = LYPLA2 (human) inhibition in PME1 counter-screen | inhibition, % at 5.9 µM | recombinant LYPLA2, FP-Rh probe fluorescence polarization | AID 2177 | O95372 | 320,000 compounds, 0.38% hits;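 active = inhibition above the screen-wide mean plus 3 SD, limit set per campaign, cut at about 26% in these data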
Target sequence (O95372 whole entry, looked up): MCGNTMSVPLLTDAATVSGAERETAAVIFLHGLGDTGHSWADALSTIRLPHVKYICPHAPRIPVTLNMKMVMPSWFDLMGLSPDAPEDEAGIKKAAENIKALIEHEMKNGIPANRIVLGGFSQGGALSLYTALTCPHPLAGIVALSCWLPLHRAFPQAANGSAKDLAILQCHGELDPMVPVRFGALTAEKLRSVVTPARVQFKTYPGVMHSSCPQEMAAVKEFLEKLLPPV
proCasp7 act = counter-screen for procaspase-3 activators: activators of human procaspase-7; AID 463210; recombinant procaspase-7, Ac-DEVD-pNA absorbance 405 nm; D23A/D198A/D206A triple mutant, cannot self-cleave; scale: DMSO 0, 5 µM enzyme 100; activation, % at 8.5 µM; 330,000 compounds, 0.093% hits;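 active = percent activation above the screen-wide mean plus 3 SD, cut at about 25% in these data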
Target sequence (P55210 whole entry D23A/D198A/D206A): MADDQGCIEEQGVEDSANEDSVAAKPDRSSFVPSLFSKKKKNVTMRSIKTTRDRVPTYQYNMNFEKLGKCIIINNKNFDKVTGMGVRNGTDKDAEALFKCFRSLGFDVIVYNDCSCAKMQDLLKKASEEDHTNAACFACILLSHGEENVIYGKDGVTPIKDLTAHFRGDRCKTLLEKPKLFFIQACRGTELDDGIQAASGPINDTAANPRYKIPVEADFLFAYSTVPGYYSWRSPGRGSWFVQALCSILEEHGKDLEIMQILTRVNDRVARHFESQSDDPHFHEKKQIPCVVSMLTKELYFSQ
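signal = Epi-absorbance of released pNA at 405 nm, two timepoints | assay system = Uncleavable procaspase-7 mutant enzyme | reagent = Ac-DEVD-pNA substrate, 400 µM as added | times = 1 h enzyme–compound preincubation and 2 h substrate reaction, both 25 °C | benchmarks = low DMSO alone, high DMSO plus 5 µM PC-7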
PME-1 inh = PME-1 (human) inhibition; Q9Y570; recombinant PME-1, FP-Rh probe fluorescence polarization; inhibition, % at 5.9 µM; 320,000 compounds, 0.53% hits; AID 2130;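 active = inhibition above the campaign mean of all compounds plus 3 SD, cut at about 26% in these data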;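 note: competitive labeling of PME-1 active site by serine hydrolase directed probe; inhibitors block probe labeling so polarization falls and inhibition rises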
LYPLA1 conf = counter-screen for PME1 inhibitors: confirmation of human LYPLA1 inhibitors. shares compounds with LYPLA1 inh. recombinant LYPLA1, FP-Rh probe fluorescence polarization. inhibition, % at 5.9 µM. 480 compounds, 69% hits. AID 2233;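 active = mean inhibition across replicates above the hit cutoff set in the primary screen, cut at about 15% in these data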;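 note: loss of FP-Rh probe labeling of LYPLA1 seen as lower polarization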
LYPLA2 confirm = counter-screen for PME1 inhibitors: confirmation of human LYPLA2 inhibitors. 1,100 compounds, 72% hits. shares compounds with LYPLA2 counter. recombinant LYPLA2, FP-Rh probe fluorescence polarization. inhibition, % at 5.9 µM;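 active = mean inhibition across replicates above the hit cutoff set in the primary screen, cut at about 26% in these data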;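 note: blocked labeling of the enzyme by serine hydrolase FP-Rh probe lowers polarization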
LYPLA2 gel ABPP = blocks human acyl-protein thioesterase 2 in gel ABPP; shares compounds with LYPLA2 counter; rhLYPLA2 in mouse brain proteome, gel ABPP FP-Rh; inhibition, % at 20 µM; 150 compounds, 30% hits; AID 652029;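 active = inhibition of LYPLA2 enzyme probe labeling above about 50%, limit read from the data; inactive = inhibition below that limit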;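 note: loss of FP-Rh probe labeling of the LYPLA2 gel band measured as band density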
A number is an active result; - = inactive; . = no result shown.

SMILES	proCasp3 act	LYPLA1 inh	Fam108B counter	LYPLA2 counter	proCasp7 act	PME-1 inh	LYPLA1 conf	LYPLA2 confirm	others
Cc1ccc(NC(=O)CS(=O)CC(=O)Nc2ccccc2-c2ccc(C)o2)cc1 (stereo not given)	-	33	-	41	-	35	-	-
COc1ccc(C(=O)NC(=S)Nc2ccc(CN3CCOCC3)cc2)cc1Br	-	15	-	44	-	-	22	47
CN(C)c1ccc(S(=O)(=O)N2CCCCC2)cc1NC(=O)C1=NN(c2ccccc2)C(=O)CC1	-	-	-	-	-	-	.	.
Cc1ccc(S(C)(=O)=N/C=C2\C(=O)c3sccc3N(C)S2(=O)=O)cc1 (stereo not given)	-	-	-	-	-	-	.	.
O=C(O)c1ccc2c(=O)n3c(nc2c1)/C(=C/c1ccccc1C(F)(F)F)CCCC3	-	-	-	-	-	-	.	.
Cc1ccc(CN2CCN(/N=C\c3cccc([N+](=O)[O-])c3)CC2)cc1	-	17	-	28	-	-	19	35
COc1ccc(C(=O)NC(=S)Nc2ccc(N3CCOCC3)cc2)cc1Cl	-	14	-	39	-	-	25	55
O=C(COc1ccc(Cl)cc1)N1CCN(c2ccc([N+](=O)[O-])c(N3CCOCC3)c2)CC1	-	68	-	32	-	-	75	29
COc1ccc(N2CCN(C(=O)CNC(=O)c3nn(-c4ccc(OC)cc4)c(=O)c4ccccc34)CC2)cc1	-	22	-	55	-	-	16	60	LYPLA2 gel ABPP=-
COc1cc(CN2CCNC(=O)C2CC(=O)NCc2csc(C(C)C)n2)cc(OC)c1 (stereo not given)	-	-	-	-	-	-	.	.
CCNc1cc(O)ccc1C	-	31	.	40	-	31	15	-
Cc1cc(C)c(C)c(OCCCCN2CCCCC2)c1	-	-	-	-	-	-	.	.
O=C(/C=C/c1ccc(Cl)cc1)N1CCN(c2ccc([N+](=O)[O-])c(N3CCOCC3)c2)CC1	-	-	-	-	-	-	.	.
Cc1ccc(C(=O)NC(=S)Nc2ccc(N3CCOCC3)cc2)cc1C	-	-	-	-	-	-	.	.
Cc1cc(N)ccc1N1CCCC1	-	22	-	29	-	33	-	-
O=C(N1CCOCC1)n1nnc2ccccc21	-	91	-	47	-	-	94	51
CC(=O)c1c(C)cc(C)c(CSc2ccccn2)c1C	-	-	-	-	-	-	.	.
CC(=O)c1ccc(OCc2cc(C(=O)N(C)CCOc3ccc(C)cc3)no2)cc1	-	20	-	26	-	-	23	-
COC(=O)c1ccc2c(c1)SC1=C(CCCC1=O)N2	-	28	-	27	-	29	19	-
COc1ccccc1C(CCN(Cc1ccccc1)C(C)=O)c1ccco1 (stereo not given)	-	-	-	-	-	-	.	.
COc1ccc(-n2nc(C(=O)NCC(=O)N3CCN(Cc4ccccc4)CC3)c3ccccc3c2=O)cc1OC	-	20	-	38	-	-	45	64
CCC(=O)N1CCN(c2ccc(NC(=S)NC(=O)c3cccc([N+](=O)[O-])c3)cc2)CC1	-	39	-	58	-	-	33	55
O=C(O)c1ccccc1C1=Nc2ccc(O)cc2Oc2cc(O)ccc21	-	19	-	27	-	-	16	-
O=c1[nH]nc(CNc2ccc(O)cc2)c2ccccc12	-	16	-	34	-	45	-	-
CCn1c(=O)cc(OCC(=O)N2CCCC2)c2ccccc21	-	-	-	-	-	-	.	.
SMILES	proCasp3 act	LYPLA1 inh	Fam108B counter	LYPLA2 counter	proCasp7 act	PME-1 inh	LYPLA1 conf	LYPLA2 confirm	others
O=C(CCCc1ccccc1)N1CCN(c2ccc([N+](=O)[O-])cc2)CC1	-	33	-	39	-	-	41	54
COC(=O)C(Cc1ccccc1)NC(=O)CCCC(=O)NCc1cccc(OC)c1 (stereo not given)	-	-	-	-	-	-	.	.
CC(=O)Nc1ccccc1-c1ccc(C)o1	-	-	-	-	-	-	.	.
CSc1ccccc1OCc1cc(C(=O)N2CCC(Oc3cccnc3)CC2)no1	-	36	-	35	-	-	47	39
CSC1=NSC2=NC(=O)/C(=C\c3ccc(OC(=O)c4ccco4)cc3)C(=N)N12	-	-	-	-	-	-	.	.
COc1cc(/C=C2\S/C(=N/S(=O)(=O)c3ccc(C)cc3)NC2=O)c([N+](=O)[O-])cc1OC	-	-	-	-	-	-	.	.
Nc1ccc(N=Nc2ccccc2)c(N)n1	-	-	-	-	-	-	.	.
CCCOC(=O)c1ccc(Oc2coc3c(CN(CC)CC)c(O)ccc3c2=O)cc1	-	30	-	34	-	-	32	28
Cc1noc(NS(=O)(=O)c2ccc(NC(=O)c3cc(=O)c4ccccc4o3)cc2)c1C	-	-	-	-	-	-	.	.
C(=C\c1ccccc1)/CN1CCN(c2ncnc3c2oc2ccccc23)CC1	-	15	-	35	-	-	23	32
COc1ccc(CC(=O)Nc2ccc(N3CCOCC3)cc2)cc1S(=O)(=O)N1CCOCC1	-	-	-	-	-	-	.	.
COc1ccc(-n2nc(C(=O)NCC(=O)N3CCN(Cc4ccccc4)CC3)c3ccccc3c2=O)c(OC)c1	-	36	-	79	-	-	39	81
Cc1noc(NS(=O)(=O)c2ccc(NC(=O)C(Cl)(Cl)Cl)cc2)c1C	-	-	-	-	-	-	.	.
CC(C)CCNC(=O)NC(=O)COC(=O)/C=C/c1cccc([N+](=O)[O-])c1	-	25	-	30	-	-	31	32
CCN(CC)S(=O)(=O)c1cc(C(=O)OCC(=O)Nc2cccc(Br)c2)ccc1F	-	-	-	-	-	-	.	.
C/C(=N\NC(=O)c1cc2ccccc2cc1O)c1ccccn1	-	-	-	-	-	-	.	.
COc1ccc(N2CCN(C(=O)[C@H](Cc3c[nH]c4ccccc34)NC(C)=O)CC2)cc1	-	-	-	-	-	-	.	.
O=C(Nc1cc2c(cc1[N+](=O)[O-])OCCO2)c1cccnc1	-	.	.	.	-	.	.	.
O=C(COc1ccccc1Cl)Nc1ccc(N2CCCC2)cc1	-	33	-	27	-	-	-	-
